The record followed here is ChEMBL document CHEMBL1255276, “Reliability of the WIDERYST susceptibility testing system for detection of in vitro antifungal resistance in yeasts” (2008).

The term MIC denotes the lowest concentration found to suppress growth. Lower therefore signals greater potency.

Holding throughout (format): functional
Experiment [1] concerns Pichia kudriavzevii. Put plainly: Antifungal activity against Candida krusei ATCC 6258 by AFST-EUCAST method. The method in brief:
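AFST-EUCAST microdilution standard for fermentative yeasts (document 7.1). The medium was RPMI 1640 with 2% glucose in flat-bottomed plates, and the inoculum was 10^5 CFU/ml. Endpoints were read spectrophotometrically at 24 and 48 h. The MIC was the lowest concentration giving ≥90% growth reduction versus the drug-free control for AMB, or a 50% OD reduction for 5FC and azoles. Run as a quality-control strain in each set.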

Experiment [2] deals with Candida parapsilosis. As to the kind of experiment: Antifungal activity against Candida parapsilosis ATCC 22019 by CLSI M27-A2 microdilution method. Particulars: Lodderomyces parapsilosis. A general note: In broth dilution the organism is exposed to a series of concentrations in liquid medium.
Experiment [3] deals with Pichia kudriavzevii. As to the kind of experiment: Antifungal activity against Candida krusei ATCC 6258 by WIDERYST method.
Experiment [4] concerns Candida parapsilosis. Put plainly: Antifungal activity against Candida parapsilosis ATCC 22019 by AFST-EUCAST method. Particulars: Lodderomyces parapsilosis. Summed up:
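Microdilution per AFST-EUCAST 7.1, with the strain run as a quality control in each set. RPMI 1640 plus 2% glucose, inoculum 10^5 CFU/ml, flat-bottomed plates. Read spectrophotometrically at 24 and 48 h. MIC endpoint is the lowest concentration giving ≥90% growth reduction versus the drug-free control for AMB, and 50% OD reduction for 5FC and azoles.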

The test system of experiment [5] is Pichia kudriavzevii. As to the kind of experiment: Antifungal activity against Candida krusei ATCC 6258 by CLSI M27-A2 microdilution method.
Experiment [6] concerns Candida parapsilosis. Put plainly: Antifungal activity against Candida parapsilosis ATCC 22019 by WIDERYST method. Particulars: Lodderomyces parapsilosis. The method in brief:
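Commercial 96-well panels with lyophilized drugs, the strain serving as a quality control. Ranges: FLC and 5FC 128–0.06 µg/ml; AMB, ITC, VRC and KTC 8–0.004 µg/ml. Inoculum 1 x 10^5 to 5 x 10^5 CFU/ml, 35°C, 24 h, no CO2, plus 24 h if no growth. Video-image read; MIC is 90% (AMB) or 50% (others) growth reduction versus the positive control.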

SMILES strings stand for the structures. Values after ≈ are worked out from the molar mass of the structure shown.

In the case of `C[C@@H]1[C@H](O)[C@@H](C)/C=C/C=C/C=C/C=C/C=C/C=C/C=C/[C@H](O[C@@H]2O[C@H](C)[C@@H](O)[C@H](N)[C@@H]2O)C[C@@H]2O[C@](O)(C[C@@H](O)C[C@@H](O)[C@H](O)CC[C@@H](O)C[C@@H](O)CC(=O)O[C@H]1C)C[C@H](O)[C@H]2C(=O)O` [AMPHOTERICIN B], the MIC in experiment [1] turned out to be 0.12 µg/mL (≈ 0.13 µM); in experiment [2] it was 0.25 µg/mL (≈ 0.271 µM); in experiment [3], 0.12 µg/mL (≈ 0.13 µM); in experiment [4], 0.12 µg/mL (≈ 0.13 µM); in experiment [5], 0.5 µg/mL (≈ 0.541 µM); in experiment [6], 0.06 µg/mL (≈ 0.0649 µM).

Turning to `OC(Cn1cncn1)(Cn1cncn1)c1ccc(F)cc1F` [FLUCONAZOLE], the MIC in experiment [1] worked out at 8 µg/mL (≈ 26.1 µM); in experiment [2], 1 µg/mL (≈ 3.27 µM); in experiment [3], 8 µg/mL (≈ 26.1 µM); in experiment [4], 1 µg/mL (≈ 3.27 µM); in experiment [5], 16 µg/mL (≈ 52.2 µM); in experiment [6], 0.5 µg/mL (≈ 1.63 µM).

`Nc1nc(=O)[nH]cc1F` [FLUCYTOSINE]: the MIC is 1 µg/mL (≈ 7.75 µM) in experiment [1]; 0.12 µg/mL (≈ 0.93 µM) in experiment [2]; 2 µg/mL (≈ 15.5 µM) in experiment [3]; 0.12 µg/mL (≈ 0.93 µM) in experiment [4]; 4 µg/mL (≈ 31 µM) in experiment [5]; 0.06 µg/mL (≈ 0.465 µM) in experiment [6].

With `CCC(C)n1ncn(-c2ccc(N3CCN(c4ccc(OCC5COC(Cn6cncn6)(c6ccc(Cl)cc6Cl)O5)cc4)CC3)cc2)c1=O` (stereo unspecified) [ITRACONAZOLE], the minimal inhibitory concentration (MIC) in experiment [1] came to 0.06 µg/mL (≈ 0.085 µM); in experiment [2], 0.12 µg/mL (≈ 0.17 µM); in experiment [3], 0.06 µg/mL (≈ 0.085 µM); in experiment [4], 0.03 µg/mL (≈ 0.0425 µM); in experiment [5], 0.12 µg/mL (≈ 0.17 µM); in experiment [6] it was 0.03 µg/mL (≈ 0.0425 µM).

`CC(=O)N1CCN(c2ccc(OCC3COC(Cn4ccnc4)(c4ccc(Cl)cc4Cl)O3)cc2)CC1` (stereo unspecified) [KETOCONAZOLE]: the MIC in experiment [1] turned out to be 0.06 µg/mL (≈ 0.113 µM); in experiment [2], 0.03 µg/mL (≈ 0.0565 µM); in experiment [3] it was 0.12 µg/mL (≈ 0.226 µM); in experiment [4] it was 0.01 µg/mL (≈ 0.0188 µM); in experiment [5], 0.12 µg/mL (≈ 0.226 µM); in experiment [6] it was 0.01 µg/mL (≈ 0.0188 µM).

`C[C@@H](c1ncncc1F)[C@](O)(Cn1cncn1)c1ccc(F)cc1F` [VORICONAZOLE]: the MIC in experiment [1] worked out at 0.06 µg/mL (≈ 0.172 µM); in experiment [2], 0.03 µg/mL (≈ 0.0859 µM); in experiment [3] it was 0.06 µg/mL (≈ 0.172 µM); in experiment [4], 0.03 µg/mL (≈ 0.0859 µM); in experiment [5], 0.06 µg/mL (≈ 0.172 µM); in experiment [6], 0.01 µg/mL (≈ 0.0286 µM).
